XiGFP reactiv: activators of inactive X chromosome reactivation, primary screen, imaging, XiGFP fibroblasts, GFP high-content imaging, set 2 | XiGFP mouse fibroblasts, % GFP-positive cells imaging, 3 d; cells co-treated with 5-aza-dC sensitizer; scaled so ellipticine positive control = 100% | activation, % at 7.58 µM | 0.055% of 360,000 active | AID 743238, 2013;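 active = mean normalized replicate activation at least 10% and every replicate at or above 10%; inconclusive = only one of the two criteria met; inactive = mean below 10% and not all replicates reach 10%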;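 also: 0% = median of on-plate neutral control wells and 100% = ellipticine 6 µM median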
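Material: XiGFP fibroblasts, SV40-immortalized; Buffer or medium: DMEM containing 5-aza-dC; Compound dosing: single point; Times: 3 days compound exposure.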
GSIS activator: GLuc luminescence reporter in INS-1E cells, primary screen for activators of glucose-dependent secretion of insulin | activation, % at 16.6 µM | 0.61% of 370,000 active | INS-1E GLuc reporter insulin secretion, 2-3 h;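 active = lowest replicate activation of at least 40%, so every replicate reaches that level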;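 also: 0% = median of neutral control wells and 100% = median of IBMX positive control wells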
GAA850 FXN act: FXN promoter activators, primary screen, cell-based, luciferase luminescence, HEK293 lucGAA850; HEK293 lucGAA850 FXN promoter luciferase reporter, 24 h; percent of 10 µM SAHA response; activation, % at 6 µM; 0.56% of 360,000 active; AID 540364, 2011;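 active = activation above the average of all compounds screened plus 3 SD, cutoff fixed separately per campaign, cut at about 7.5% in these data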;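 also: 0% = DMSO wells and 100% = 10 µM SAHA wells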
CaV13 ICDI inh: Disruptors of the CACNA1D IQ motif to Ca2+-dependent inactivation inhibitor domain association, primary screening, Förster resonance energy transfer in intact living …. HEK cells, CFP/YFP FRET ICDI-IQ, plate reader, 10 min; percent FRET-ratio fall versus neutral wells. inhibition, % at 12.3 µM. 0.098% of 340,000 active. AID 743397;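 active = mean replicate inhibition of at least 30% and at least 1% of replicates passing that level; inconclusive = only one of the two criteria is met; inactive = neither criterion is met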;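 also: 0% = median of the neutral control wells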
Numbers without * were called inactive; ? = inconclusive; / = not tested or not shown; + = active, no number. Only some compounds are listed: those with a hit (about 1% of all), similar ones and a draw of the others.

SMILES | XiGFP reactiv | GSIS activator | GAA850 FXN act | CaV13 ICDI inh
Fc1cccc(-c2nnn3c2nc(Cl)c2ccccc23)c1 | -0.3 | 44.8* | 4.1 | -5.6
O=[N+]([O-])c1cccc(-c2n[nH]c(=S)n2-c2ccc(Br)cc2)c1 | -0.8 | 6.9 | 1.5 | 54.9*
CCCCCCn1c(N(CC)CC)nc2c1c(=O)[nH]c(=O)n2C | / | 61.9* | 2.5 | -4.9
CC(/C=C/C=C/c1ccccc1)=N/NC(=O)CNc1ccccc1C | 0.1 | 135.6* | 0.9 | -5.4
COc1ccc(-c2nc(CCNC(=O)c3ccco3)cs2)cc1OC | 0.0 | 88.6* | 2.7 | -4.9
O=C(NCC1OCCc2ccccc21)c1ccc(NC(=O)c2ccc(Cl)cc2Cl)cc1 (configuration not stated) | -0.1 | 267.5* | -0.3 | -5.1
C[C@@H]1CN([C@H](C)CO)C(=O)c2cc(NC(=O)Nc3ccc(F)cc3)ccc2O[C@@H](C)CCCCO[C@H]1CN(C)Cc1ccccc1 | 0.0 | -33.1 | / | /
COC(=O)CSc1nc2c(c(=O)[nH]c(=O)n2C)n1CCC(C)C | / | / | -0.5 | /
Cc1ccc2[nH]c(=O)c(CN(CC3CCCO3)C(=O)c3cccs3)cc2c1 (configuration not stated) | 0.9 | 155.8* | 1.1 | -6.7
COc1ccc2[nH]c(=O)c(CN(CCO)C(=O)c3ccccc3F)cc2c1 | / | 66.5* | 1.5 | /
CCCCCc1ccc(OCCC[n+]2ccccc2)c(CCCCC)c1 | 0.3 | 191.9* | -5.7 | -2.0
C[C@@H]1CN([C@@H](C)CO)S(=O)(=O)c2ccc(C#Cc3ccc(F)cc3)cc2O[C@@H]1CN(C)S(=O)(=O)c1ccc(F)cc1 | 0.0 | 0.4 | / | /
CC1Cc2ccccc2N1C(=S)NC(=O)c1ccc(Cl)cc1Cl (configuration not stated) | 0.0 | -4.9 | -3.6 | -4.7
COc1ccc(NC(=O)N[C@@H]2CC[C@H](CCNC(=O)CCN3CCCCC3)O[C@H]2CO)cc1 | -0.1 | 2.4 | / | /
C[C@@H]1CN([C@@H](C)CO)C(=O)Cc2cc(NC(=O)Cc3cn(C)c4ccccc34)ccc2O[C@H]1CN(C)S(=O)(=O)c1ccc(Cl)cc1 | 0.0 | 10.1 | / | /
CN1c2ccc(-c3ccccc3F)cc2[C@H]2[C@H](CCN2C(=O)Nc2ccc(F)cc2)[C@H]1CO | 0.2 | -7.9 | / | /
O=[N+]([O-])c1ccc(Sc2cccc[n+]2[O-])c2nonc12 | 58.7* | -8.8 | -12.7 | -4.8
CCCC(=O)Nc1ccc2c(c1)C(=O)N(C)[C@@H]1CC[C@@H](CC(=O)Nc3cn(C)nc3C)O[C@H]1CO2 | 0.3 | -1.8 | / | /
CCCNC(=O)C[C@@H]1C[C@H]2c3cc(NC(=O)Nc4ccccc4)ccc3O[C@H]2[C@@H](CO)O1 | 0.0 | 9.6 | / | /
O=C1/C(=C\c2ccc(Cl)c(Cl)c2)CN(C(=O)CCN2CCOCC2)C/C1=C/c1ccc(Cl)c(Cl)c1 | 2.3 | 135.8* | -15.4 | -9.7
C[C@@H]1CN([C@@H](C)CO)C(=O)c2cc(C#CC3CC3)cnc2O[C@@H]1CN(C)S(C)(=O)=O | -0.5 | -4.6 | / | /
O=C(CSc1nnc(-c2cccs2)n1-c1ccccc1)N1CCCC1 | / | 1.7 | 0.8 | -3.3
O=[N+]([O-])c1cccc(/C=N/n2c(-c3cccnc3)n[nH]c2=S)c1 | -0.1 | 54.4* | -0.1 | -2.2
Cc1ccc(S(=O)(=O)Nc2ccc(Nc3ccccc3)cc2)cc1 | -0.1 | -12.4 | 0.7 | 68.5*
Cn1c(=O)c(C(=O)NNC(=O)c2cccc(Cl)c2)c(O)c2ccccc21 | -0.1 | 544.6* | 0.6 | -4.6
SMILES | XiGFP reactiv | GSIS activator | GAA850 FXN act | CaV13 ICDI inh
O=[N+]([O-])c1ccccc1N/N=C\c1ccccc1Cl | / | / | 4.3 | /
O=C(/C=C/c1ccc(Cl)cc1Cl)NC(=S)Nc1ccccn1 | / | / | 2.5 | -2.5
COc1ccc(C(=O)Nc2cc3c(cc2Cl)OCCCO3)cc1 | / | / | 5.0 | /
CCc1nc2ccc(C(=O)NCCc3c[nH]c4ccccc34)cn2c1N(C=O)CCC(C)C | 0.1 | -49.4 | -3.4 | 38.2*
CCOC(=O)C1CCCN(C(=O)C2c3ccccc3Oc3ccccc32)C1 (configuration not stated) | / | / | 1.3 | -4.0
Cc1ccc(S(=O)(=O)N2CCN(C(=O)COC(=O)c3ccccc3OC(F)F)CC2)c(C)c1 | 127.1* | 0.8 | -1.6 | -2.5
Cc1ccc(-c2ccc([C@H]3[C@@H](CO)N4C(=O)CN(C(=O)c5ccc(F)cc5)C[C@H]34)cc2)cc1 | 0.3 | -30.8 | / | /
O=C(c1ccco1)N1N=C(C2CCCCC2)CC1(O)C(F)(F)F (configuration not stated) | 0.0 | 51.9* | 2.6 | -4.4
COc1ccc2c3c(n(C)c2c1)[C@H](CO)N(C(=O)CN(C)C)CC31CCN(Cc2cccnc2)CC1 | 0.2 | 24.3 | / | /
CCOC(=O)C1=c2/c(=C/c3ccncc3)c(N)c(C(=O)OC)n2C(=O)C(c2ccncc2)S1 (configuration not stated) | 115.8* | -0.1 | 1.1 | -2.2
CCC(=O)Nc1nnc(Sc2ccc(N(C)C)cc2)s1 | / | 50.4* | 2.4 | /
Cc1cccc2c1NC(=O)/C2=C\C(=O)c1cccs1 | / | / | 2.7 | -3.5
COc1ccccc1NC(=O)N1C[C@@H](O)COC[C@@H]2O[C@@H](CC(=O)NCc3ccccc3)CC[C@H]21 | 0.0 | -5.2 | / | /
Cc1ccc(S(=O)(=O)N2CCN(C(=O)COC(=O)c3ccc(O)cc3)CC2)c(C)c1 | 0.0 | 49.5* | -0.3 | -6.1
CCn1ncc2c1C(=O)NC1c3ccccc3C(=O)N21 (configuration not stated) | / | 51.4* | 1.8 | -4.7
FC(F)(F)c1cc(CCN2CCNC[C@@H]2CC2CCCCC2)cc(C(F)(F)F)c1 | 0.0 | + | 0.2 | -4.9
CCCOc1c(Br)cc(C2C3=C(CCCC3=O)N(CC)C3=C2C(=O)CCC3)cc1OC | 0.0 | -5.7 | 2.2 | -1.9
COc1ccccc1NC(=O)CN(c1ccc(C23CC4CC(CC(C4)C2)C3)cc1)S(C)(=O)=O | / | 10.1 | 9.4* | -6.0
Cc1ccc2c(c1)N(C(=O)CCC(=O)NCCCN1CCOCC1)CC(C)O2 (configuration not stated) | -0.4 | 10.9 | -0.5 | 47.5*
Cc1noc(C)c1S(=O)(=O)N(C)C[C@@H]1OCCCC[C@@H](C)Oc2ccc(NC(=O)C3CCCCC3)cc2C(=O)N([C@H](C)CO)C[C@@H]1C | -0.9 | 2.3 | / | /
CCCCCCCCCCCCCCCC[n+]1ccc(C(N)=O)cc1 | 0.0 | 14.6 | -4.2 | -3.6
COCC(=O)N(C)C[C@H]1Oc2cc(C#CC3CCCC3)ccc2S(=O)(=O)N([C@@H](C)CO)C[C@@H]1C | -1.3 | -4.2 | / | /
NS(=O)(=O)c1cccc(-n2cnnn2)c1 | 39.8* | 0.5 | 0.4 | -6.1
